Results taken from PubChem BioAssay.
Activity calls are given as the source filed them.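 The calls were made as follows, unless noted: active = Her2 level under about 52% in both replicate screens, with viability over 70% of control (limit read from the data); inconclusive = Her2 under the limit in one screen only, or viability under 70%; inactive = Her2 level above the set limit.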

Columns and labels:
[1] = reducers of endogenous Her2 protein level, primary screen, SKBR3 breast tumor cells, AlphaScreen, ATP viability (AID 461); conditions: 18-24 h, measured here: SKBR3 viability, ATP luminescence, at 10 µM;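 as to Her2 level: lower value means less Her2 protein in the cells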;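 as to viability: percent of carrier control wells set as 100% viability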
[2] = target: Receptor tyrosine-protein kinase erbB-2 (Homo sapiens) (UniProt P04626); test: as above; conditions: 18-24 h, at 10 µM, stronger effect = lower value
Sequence of Receptor tyrosine-protein kinase erbB-2 (Homo sapiens) (P04626 whole entry, looked up): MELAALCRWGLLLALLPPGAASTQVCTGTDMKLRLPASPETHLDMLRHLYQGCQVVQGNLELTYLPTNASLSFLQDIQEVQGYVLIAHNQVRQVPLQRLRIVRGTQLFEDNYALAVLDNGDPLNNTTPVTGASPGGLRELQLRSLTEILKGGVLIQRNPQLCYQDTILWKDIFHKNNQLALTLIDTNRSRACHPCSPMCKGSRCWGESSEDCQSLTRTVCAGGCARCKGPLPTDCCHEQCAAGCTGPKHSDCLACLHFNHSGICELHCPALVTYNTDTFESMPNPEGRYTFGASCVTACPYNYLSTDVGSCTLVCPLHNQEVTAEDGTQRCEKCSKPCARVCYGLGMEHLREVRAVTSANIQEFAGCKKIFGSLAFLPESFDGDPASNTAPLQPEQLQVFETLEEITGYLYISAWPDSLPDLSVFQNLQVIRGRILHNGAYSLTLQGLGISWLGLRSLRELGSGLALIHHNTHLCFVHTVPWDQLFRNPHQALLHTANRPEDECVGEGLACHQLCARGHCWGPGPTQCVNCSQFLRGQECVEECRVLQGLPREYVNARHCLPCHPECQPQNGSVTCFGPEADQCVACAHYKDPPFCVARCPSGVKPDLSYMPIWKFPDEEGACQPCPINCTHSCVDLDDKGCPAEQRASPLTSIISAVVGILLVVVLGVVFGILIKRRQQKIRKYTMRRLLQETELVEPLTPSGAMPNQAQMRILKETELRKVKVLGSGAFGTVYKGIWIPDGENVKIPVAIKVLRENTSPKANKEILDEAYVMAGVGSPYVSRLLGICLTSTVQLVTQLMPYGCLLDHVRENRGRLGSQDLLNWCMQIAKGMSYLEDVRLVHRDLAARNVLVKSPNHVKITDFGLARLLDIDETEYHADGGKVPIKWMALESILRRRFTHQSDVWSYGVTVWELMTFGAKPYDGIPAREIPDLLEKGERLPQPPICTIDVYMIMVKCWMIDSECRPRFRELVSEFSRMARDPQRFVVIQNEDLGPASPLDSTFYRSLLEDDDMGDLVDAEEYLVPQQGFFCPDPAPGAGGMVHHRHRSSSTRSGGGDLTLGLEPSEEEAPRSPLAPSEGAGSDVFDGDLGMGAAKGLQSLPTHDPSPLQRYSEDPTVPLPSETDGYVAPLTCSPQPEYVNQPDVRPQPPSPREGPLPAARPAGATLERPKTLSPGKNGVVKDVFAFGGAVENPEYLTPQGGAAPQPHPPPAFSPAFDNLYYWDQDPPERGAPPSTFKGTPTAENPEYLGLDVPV

[3] = SK-BR-3 cell growth inhibitors, pilot screen, 24 h, human (AID 572;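 active = viability at or below 10% of carrier control in both of two separate runs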;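 also: compound exposure lasted between 18 and 24 h rather than exactly 24 h; 100% = carrier-treated control wells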); conditions: SK-BR-3 viability, CellTiter-Glo luminescence, at 10 µM, stronger effect = lower value
[4] = HUVEC growth inhibition – cell-based, human, primary screen (AID 575;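 active = viability at or below 30% in both replicate assays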;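 also: 100% = median of untreated cell wells with 0.1% DMSO on each plate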); conditions: HUVEC proliferation, CellTiter-Glo luminescence, 72 h; at 10 µM; stronger effect = lower value
Procedure, shortened: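 System – primary HUVEC, no more than 12 passages · Medium – Low-serum (2% FBS) EBM, supplemented · Times – 72 h exposure, 37 °C, 5% CO2, 30 min RT equilibration · Measured by – luminescent ATP assay · Read-out – % viability relative to median vehicle-well signal on each plate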

[5] = growth inhibitors of H69AR lung tumor, primary screen, human, duplicate replicates (AID 580;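 active = viability at or under a set limit in both replicates, limit being median viability minus 3 SD, cut at about 48% in these data, passing the limit was not always enough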;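 also: 100% = mean luminescence of untreated wells and 0% = no signal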); conditions: H69AR lung tumor cells viability, ATP luminescence, 72 h; at 10 µM; stronger effect = lower value
[6] = reversal of MRP1-mediated doxorubicin resistance, pilot screen, H69AR cells, doxorubicin co-treatment (AID 601;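 active = viability loss from added drug above about 55%, and viability with drug at most 40%, in both replicates, limit read from the data, passing the limit was not always enough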); conditions: CellTiter-Glo, 72 h, at 10 µM; for differential viability (reversal): stronger effect = higher value
[7] = 384-well plate pilot, post-Golgi transport modulator project, inhibition of yeast transport mutant growth (AID 636; in the data active = inhibition above about 31%); conditions: absorbance 615 nm, about 18 h, stronger effect = higher value
[8] = growth suppression of yeast trafficking mutant, preliminary HTS, modulators of trafficking downstream of Golgi apparatus project, 1536-format plate, OD 615 nm (AID 637; in the data active = inhibition above about 30%); conditions: yeast transport mutant growth, absorbance 615 nm, 18 h; stronger effect = higher value
[9] = H69AR cells + 2 uM doxorubicin, measured here: viability with 2 uM doxorubicin, stronger effect = lower value
[10] = H69AR cells, compound alone cytotoxicity

SMILES | viability [1] [%] | Her2 level [2] | viability [3] | viability [4] | viability [5] | differential viability (reversal) ([6]; H69AR cells + 2 uM doxorubicin) | viability [6, 9] [%] | viability [6, 10] [%] | inhibition [7] | inhibition [8]
NC(=O)CSc1nnc(-c2cnccn2)n1-c1ccccc1 | 114 | 97% (inactive) | 114% (inactive) | 103% (inactive) | 89.8% (inactive) | 7.27% (inactive) | 82.5 | 89.8 | -5.07% (inactive) | 1.13% (inactive)
CCc1ccc(N2CC(C(=O)OCC(=O)Nc3cc(C)on3)CC2=O)cc1 (stereo not given) | 94 | 92% (inactive) | 94% (inactive) | 107% (inactive) | 110% (inactive) | 11.1% (inactive) | 99.2 | 110 | 0.9% (inactive) | -3.83% (inactive)
CCCC(=O)N=C1SC2CS(=O)(=O)CC2N1c1ccc(CC)cc1 (stereo not given) | 97.5 | 80% (inactive) | 97.5% (inactive) | 83.2% (inactive) | 93.2% (inactive) | 7.88% (inactive) | 85.4 | 93.2 | -5.33% (inactive) | 3.61% (inactive)
c1ccc2c(c1)sc1nnnn12 | 94.5 | 81% (inactive) | 94.5% (inactive) | 79.9% (inactive) | 86.6% (inactive) | -13.7% (inactive) | 100 | 86.6 | -5.07% (inactive) | 1.97% (inactive)
CC(=O)Nc1ccc(OCC(O)Cn2nc(C)nc2C)cc1 (stereo not given) | 93 | 86.5% (inactive) | 93% (inactive) | 81.3% (inactive) | 91% (inactive) | -5.46% (inactive) | 96.5 | 91 | -1.67% (inactive) | -4.83% (inactive)
CC(c1nnc(SCC(=O)Nc2sccc2C#N)n1-c1ccc(Cl)cc1)N(C)C (stereo not given) | 103 | 74% (inactive) | 103% (inactive) | 91.8% (inactive) | 75.4% (inactive) | -5.88% (inactive) | 81.2 | 75.4 | -3.68% (inactive) | 0.79% (inactive)
CCOC(=O)C1CCCN(c2c(N3CCN(c4ccccn4)CC3)c(=O)c2=O)C1 (stereo not given) | 86.5 | 104% (inactive) | 86.5% (inactive) | 86.7% (inactive) | 102% (inactive) | 15% (inactive) | 86.5 | 102 | 0% (inactive) | -2.46% (inactive)
CCCCCn1c(N2CCN(Cc3ccccc3)CC2)nc2c1c(=O)[nH]c(=O)n2C | 110 | 78% (inactive) | 110% (inactive) | 93.3% (inactive) | 76.9% (inactive) | 23.7% (inactive) | 53.2 | 76.9 | -6.67% (inactive) | -2.46% (inactive)
COc1ccc(Cc2nn3c(-c4cc(OC)c(OC)c(OC)c4)nnc3s2)cc1 | 95 | 76.5% (inactive) | 95% (inactive) | 102% (inactive) | 81.6% (inactive) | 11.7% (inactive) | 69.9 | 81.6 | -6.08% (inactive) | 5.17% (inactive)
CCc1cc2c(=O)n(C(C)C(=O)OC3CCCCC3)cnc2s1 (stereo not given) | 102 | 117% (inactive) | 102% (inactive) | 90.1% (inactive) | 81.6% (inactive) | -4.32% (inactive) | 85.9 | 81.6 | -6.62% (inactive) | -5.83% (inactive)
O=S(=O)(NCC(c1cccnc1)N1CCN(c2ccccc2)CC1)c1cc(F)ccc1F (stereo not given) | 98.5 | 87% (inactive) | 98.5% (inactive) | 81.5% (inactive) | 86.4% (inactive) | -8.3% (inactive) | 94.7 | 86.4 | 5.19% (inactive) | 92% (active)
CCOC(=O)C1CCN(C(=O)c2ccc(OC)cc2OC)CC1 | 102 | 112% (inactive) | 102% (inactive) | 110% (inactive) | 106% (inactive) | 5.9% (inactive) | 100 | 106 | -6.13% (inactive) | 6.13% (inactive)
CCCN(CCC)S(=O)(=O)c1ccc(C(=O)Nc2nnc(-c3cccc(OC)c3)o2)cc1 | 98.5 | 89% (inactive) | 98.5% (inactive) | 8.23% (active) | 15.3% (active) | -7.05% (inactive) | 22.3 | 15.3 | -5.79% (inactive) | -1.64% (inactive)
Cc1[nH]c(=O)[nH]c(=O)c1S(=O)(=O)N1CCN(c2cccc(Cl)c2)CC1 | 88 | 112% (inactive) | 88% (inactive) | 82.6% (inactive) | 93.2% (inactive) | 1.64% (inactive) | 91.6 | 93.2 | 3.95% (inactive) | -9.35% (inactive)
c1ccc(Oc2ccc(-n3cnnn3)cc2)cc1 | 102 | 122% (inactive) | 102% (inactive) | 95.7% (inactive) | 94.2% (inactive) | 15.4% (inactive) | 78.8 | 94.2 | -0.52% (inactive) | -12.2% (inactive)
COC(=O)C1=C(C)NC(=O)C1(Nc1ccc(Cl)cn1)C(F)(F)F (stereo not given) | 90.5 | 83.5% (inactive) | 90.5% (inactive) | 103% (inactive) | 96.5% (inactive) | -1.2% (inactive) | 97.7 | 96.5 | -3.59% (inactive) | -5.17% (inactive)

SMILES | viability [1] [%] | Her2 level [2] | viability [3] | viability [4] | viability [5] | differential viability (reversal) ([6]; H69AR cells + 2 uM doxorubicin) | viability [6, 9] [%] | viability [6, 10] [%] | inhibition [7] | inhibition [8]
CCCc1[nH]nc2c1C(c1cccc(OC(=O)c3ccco3)c1)C(C#N)=C(N)O2 (stereo not given) | 93.5 | 72% (inactive) | 93.5% (inactive) | 81.6% (inactive) | 95.3% (inactive) | 1.18% (inactive) | 94.1 | 95.3 | -3.16% (inactive) | -1.11% (inactive)
Cn1nc(C(=O)N2CCOCC2)c2ccccc2c1=O | 93 | 114% (inactive) | 93% (inactive) | 88.9% (inactive) | 89.3% (inactive) | 5.89% (inactive) | 83.4 | 89.3 | -1.3% (inactive) | 0.67% (inactive)
COc1ccc(C)cc1NC(=O)CN(Cc1nnc(-c2ccc(Cl)cc2)o1)C1CCCC1 | 89 | 89.5% (inactive) | 89% (inactive) | 84.5% (inactive) | 4.7% (active) | -33.9% (inactive) | 38.6 | 4.7 | -4.73% (inactive) | -2.95% (inactive)
CCN(CCCNC(=O)c1cn(CC)c2ccc(S(=O)(=O)N(C)C)cc2c1=O)c1cccc(C)c1 | 98 | 74.5% (inactive) | 98% (inactive) | 61.6% (inactive) | 80% (inactive) | 60.4% (active) | 19.6 | 80 | -2.8% (inactive) | 4.26% (inactive)
Cn1c2ccccc2c2ncn(CCCN3CCOCC3)c(=O)c21 | 89 | 93% (inactive) | 89% (inactive) | 101% (inactive) | 94.6% (inactive) | 1.77% (inactive) | 92.9 | 94.6 | -7.6% (inactive) | -7.94% (inactive)
CCN1C(=O)c2cccc3c(NC(=O)c4ccc5c(c4)OCCO5)ccc1c23 | 108 | 89% (inactive) | 108% (inactive) | 55.5% (inactive) | 52.2% (inactive) | -20.3% (inactive) | 72.5 | 52.2 | -4.81% (inactive) | 0.63% (inactive)
Cc1c(NC(=O)C(C)OC(=O)C(NC(=O)c2ccco2)C(C)C)c(=O)n(-c2ccccc2)n1C (stereo not given) | 91 | 91.5% (inactive) | 91% (inactive) | 90.9% (inactive) | 91.5% (inactive) | 5.67% (inactive) | 85.8 | 91.5 | -6.89% (inactive) | -5.5% (inactive)
CCNc1nc(OC)nc(Oc2ccc(=O)n(-c3ccccc3)n2)n1 | 96 | 86.5% (inactive) | 96% (inactive) | 106% (inactive) | 96.4% (inactive) | 10.6% (inactive) | 85.8 | 96.4 | -8.51% (inactive) | 2% (inactive)
O=C(NCC1COc2ccccc2O1)C1CCCN(S(=O)(=O)c2cnc[nH]2)C1 (stereo not given) | 88 | 101% (inactive) | 88% (inactive) | 91.9% (inactive) | 109% (inactive) | 18.9% (inactive) | 89.7 | 109 | -2.13% (inactive) | -2.95% (inactive)
OCC#CCSc1nnc(-c2ccccc2Br)o1 | 118 | 109% (inactive) | 118% (inactive) | 85.3% (inactive) | 86.2% (inactive) | 5.93% (inactive) | 80.2 | 86.2 | 0% (inactive) | 4.26% (inactive)
COc1cc(OC)nc(NC(=O)CSc2nc3ccccc3o2)n1 | 87.5 | 82.5% (inactive) | 87.5% (inactive) | 97.7% (inactive) | 92.4% (inactive) | -2.58% (inactive) | 94.9 | 92.4 | -6.4% (inactive) | 2.95% (inactive)
CCOc1ccc(C(C)=O)cc1COc1ccc(-n2cnnn2)cc1 | 99 | 108% (inactive) | 99% (inactive) | 111% (inactive) | 77.2% (inactive) | -2.58% (inactive) | 79.8 | 77.2 | -4% (inactive) | -8.52% (inactive)
Nc1nc(CN2CCN(Cc3ccc4c(c3)OCO4)CC2)nc(Nc2ccccc2)n1 | 102 | 92.5% (inactive) | 102% (inactive) | 114% (inactive) | 97.4% (inactive) | 13% (inactive) | 84.4 | 97.4 | -2.76% (inactive) | 5.48% (inactive)
CCc1nc(SCC(=O)Nc2nccs2)c2oc3ccccc3c2n1 | 91 | 87.5% (inactive) | 91% (inactive) | 109% (inactive) | 37.4% (active) | -5.17% (inactive) | 42.6 | 37.4 | -7.43% (inactive) | -7% (inactive)
CCc1nnc2n1N=C(c1ccc(-c3ccc(Cl)cc3Cl)o1)CS2 | 99.5 | 81.5% (inactive) | 99.5% (inactive) | 110% (inactive) | 108% (inactive) | 23.9% (inactive) | 84.4 | 108 | -2.99% (inactive) | -3.17% (inactive)
O=C(Nc1cccnc1)Nc1ccc2c(c1)OCO2 | 102 | 74% (inactive) | 102% (inactive) | 78.1% (inactive) | 82.7% (inactive) | 12.9% (inactive) | 69.8 | 82.7 | -2.24% (inactive) | 6.03% (inactive)
